Data reported in ChEMBL document CHEMBL1155544, “Syntheses and structure-activity relationship (SAR) studies of 2,5-diazabicyclo[2.2.1]heptanes as novel alpha7 neuronal nicotinic receptor (NNR) ligands” (Bioorg Med Chem Lett, 2010).

Assay: Metabolic stability in human liver microsome assessed as compound remaining after 30 mins
Format: ADME
Details: liver microsomes, read-out: Stability
Method in brief: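 Human liver microsomes, 30 min incubation; read-out is percent of parent compound remaining.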

CN1C[C@@H]2C[C@H]1CN2c1ccc(-c2ccc3[nH]ccc3c2)nn1
remaining at 0.5 h: 97%
